# Tested on: HEK-293T
# Assay: Multiplex assay against HEK293T
# Type: toxicity, cell-based
# Conditions: human
# In short: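 On a CQ1 microscope at 37°C and 5% CO2, live cells were imaged after compound addition. They had been stained at seeding with Hoechst33342, BioTracker Green Microtubule Cytoskeleton Dye, MitoTracker Red and Annexin V Alexa Fluor 680. CellPathfinder machine-learning gating assigned cells to Hoechst high-intensity objects or normal cells, normal cells to healthy, pyknosed or fragmented nuclei, and pyknosed cells to mitotic or apoptotic. Tubulin, mitochondrial-mass and membrane-permeability phenotypes are per cents of healthy-nucleus cells.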
# [1] = 12 h, 1 µM, compound concentration 1 uM, replicate 1
# [2] = 12 h, 1 µM, compound concentration 1 uM, replicate 2
# [3] = 12 h, 10 µM, compound concentration 10 uM, replicate 1
# [4] = 12 h, 10 µM, compound concentration 10 uM, replicate 2
# [5] = 24 h, 1 µM, compound concentration 1 uM, replicate 1
# [6] = 24 h, 1 µM, compound concentration 1 uM, replicate 2
# [7] = 24 h, 10 µM, compound concentration 10 uM, replicate 1
# [8] = 24 h, 10 µM, compound concentration 10 uM, replicate 2
# [9] = 48 h, 1 µM, compound concentration 1 uM, replicate 1
# [10] = 48 h, 1 µM, compound concentration 1 uM, replicate 2
# [11] = 48 h, 10 µM, compound concentration 10 uM, replicate 1
# [12] = 48 h, 10 µM, compound concentration 10 uM, replicate 2
smiles,measurement,setting,value
O=c1nc2[nH]c3ccccc3nc-2c(=O)[nH]1 [ALLOXAZINE],Population Apoptotic (%),[1],27%
same,Population Fragmented Nuclei (%),[1],8%
same,Population Healthy Nuclei (%),[1],77%
same,Population Hoechst High Intensity Objects (%),[1],8%
same,Population Membrane Permeable-Phenotype (%),[1],0%
same,Population Mitochondria Different-Phenotype (%),[1],44%
same,Population Mitotic Cells (%),[1],72%
same,Population Normal (%),[1],91%
same,Population Pyknosed Nuclei (%),[1],13%
same,Population Tubulin-Different-Phenotype (%),[1],33%
same,Total Cell Count,[1],377
same,Population Apoptotic (%),[2],44%
same,Population Fragmented Nuclei (%),[2],4%
same,Population Healthy Nuclei (%),[2],79%
same,Population Hoechst High Intensity Objects (%),[2],7%
same,Population Mitochondria Different-Phenotype (%),[2],66%
same,Population Mitotic Cells (%),[2],55%
same,Population Normal (%),[2],92%
same,Population Pyknosed Nuclei (%),[2],15%
same,Population Tubulin-Different-Phenotype (%),[2],25%
same,Total Cell Count,[2],345
same,Population Apoptotic (%),[3],40%
same,Population Fragmented Nuclei (%),[3],10%
same,Population Healthy Nuclei (%),[3],71%
same,Population Hoechst High Intensity Objects (%),[3],5%
same,Population Membrane Permeable-Phenotype (%),[3],0%
same,Population Mitochondria Different-Phenotype (%),[3],53%
same,Population Mitotic Cells (%),[3],59%
same,Population Normal (%),[3],94%
same,Population Pyknosed Nuclei (%),[3],18%
same,Population Tubulin-Different-Phenotype (%),[3],31%
same,Total Cell Count,[3],362
same,Population Apoptotic (%),[4],60%
same,Population Fragmented Nuclei (%),[4],8%
same,Population Healthy Nuclei (%),[4],70%
same,Population Hoechst High Intensity Objects (%),[4],15%
same,Population Mitochondria Different-Phenotype (%),[4],67%
same,Population Mitotic Cells (%),[4],40%
same,Population Normal (%),[4],84%
same,Population Pyknosed Nuclei (%),[4],20%
same,Population Tubulin-Different-Phenotype (%),[4],20%
same,Total Cell Count,[4],323
same,Population Apoptotic (%),[5],22%
same,Population Fragmented Nuclei (%),[5],10%
same,Population Healthy Nuclei (%),[5],76%
same,Population Hoechst High Intensity Objects (%),[5],4%
same,Population Membrane Permeable-Phenotype (%),[5],0%
same,Population Mitochondria Different-Phenotype (%),[5],24%
same,Population Mitotic Cells (%),[5],77%
same,Population Normal (%),[5],95%
same,Population Pyknosed Nuclei (%),[5],12%
same,Population Tubulin-Different-Phenotype (%),[5],19%
same,Total Cell Count,[5],504
same,Population Apoptotic (%),[6],33%
same,Population Fragmented Nuclei (%),[6],7%
same,Population Healthy Nuclei (%),[6],83%
same,Population Hoechst High Intensity Objects (%),[6],7%
same,Population Mitochondria Different-Phenotype (%),[6],41%
same,Population Mitotic Cells (%),[6],66%
same,Population Normal (%),[6],92%
same,Population Pyknosed Nuclei (%),[6],8%
same,Population Tubulin-Different-Phenotype (%),[6],12%
same,Total Cell Count,[6],391
same,Population Apoptotic (%),[7],27%
same,Population Fragmented Nuclei (%),[7],9%
same,Population Healthy Nuclei (%),[7],77%
same,Population Hoechst High Intensity Objects (%),[7],6%
same,Population Membrane Permeable-Phenotype (%),[7],0%
same,Population Mitochondria Different-Phenotype (%),[7],34%
same,Population Mitotic Cells (%),[7],72%
same,Population Normal (%),[7],93%
same,Population Pyknosed Nuclei (%),[7],12%
same,Population Tubulin-Different-Phenotype (%),[7],21%
same,Total Cell Count,[7],491
same,Population Apoptotic (%),[8],50%
same,Population Healthy Nuclei (%),[8],72%
same,Population Hoechst High Intensity Objects (%),[8],15%
same,Population Mitochondria Different-Phenotype (%),[8],48%
same,Population Mitotic Cells (%),[8],50%
same,Population Normal (%),[8],84%
same,Population Pyknosed Nuclei (%),[8],17%
same,Population Tubulin-Different-Phenotype (%),[8],16%
same,Total Cell Count,[8],371
same,Population Apoptotic (%),[9],32%
same,Population Fragmented Nuclei (%),[9],14%
same,Population Healthy Nuclei (%),[9],77%
same,Population Hoechst High Intensity Objects (%),[9],3%
same,Population Membrane Permeable-Phenotype (%),[9],1%
same,Population Mitochondria Different-Phenotype (%),[9],18%
same,Population Mitotic Cells (%),[9],67%
same,Population Normal (%),[9],96%
same,Population Pyknosed Nuclei (%),[9],8%
same,Population Tubulin-Different-Phenotype (%),[9],13%
same,Total Cell Count,[9],773
same,Population Apoptotic (%),[10],27%
same,Population Fragmented Nuclei (%),[10],11%
same,Population Healthy Nuclei (%),[10],82%
same,Population Hoechst High Intensity Objects (%),[10],4%
same,Population Membrane Permeable-Phenotype (%),[10],0%
same,Population Mitochondria Different-Phenotype (%),[10],26%
same,Population Mitotic Cells (%),[10],72%
same,Population Normal (%),[10],95%
same,Population Pyknosed Nuclei (%),[10],6%
same,Population Tubulin-Different-Phenotype (%),[10],12%
same,Total Cell Count,[10],636
same,Population Apoptotic (%),[11],29%
same,Population Fragmented Nuclei (%),[11],15%
same,Population Healthy Nuclei (%),[11],76%
same,Population Hoechst High Intensity Objects (%),[11],3%
same,Population Membrane Permeable-Phenotype (%),[11],0%
same,Population Mitochondria Different-Phenotype (%),[11],17%
same,Population Mitotic Cells (%),[11],70%
same,Population Normal (%),[11],96%
same,Population Pyknosed Nuclei (%),[11],7%
same,Population Tubulin-Different-Phenotype (%),[11],11%
same,Total Cell Count,[11],700
same,Population Apoptotic (%),[12],48%
same,Population Fragmented Nuclei (%),[12],14%
same,Population Healthy Nuclei (%),[12],78%
same,Population Hoechst High Intensity Objects (%),[12],4%
same,Population Mitochondria Different-Phenotype (%),[12],28%
same,Population Mitotic Cells (%),[12],51%
same,Population Normal (%),[12],95%
same,Population Pyknosed Nuclei (%),[12],6%
same,Population Tubulin-Different-Phenotype (%),[12],14%
same,Total Cell Count,[12],531
CCCCC[C@H](O)/C=C/[C@H]1[C@H](O)CC(=O)[C@@H]1CCCCCCC(=O)O [ALPROSTADIL],Population Apoptotic (%),[1],35%
same,Population Fragmented Nuclei (%),[1],7%
same,Population Healthy Nuclei (%),[1],79%
same,Population Hoechst High Intensity Objects (%),[1],7%
same,Population Membrane Permeable-Phenotype (%),[1],0%
same,Population Mitochondria Different-Phenotype (%),[1],42%
same,Population Mitotic Cells (%),[1],64%
same,Population Normal (%),[1],92%
same,Population Pyknosed Nuclei (%),[1],13%
same,Population Tubulin-Different-Phenotype (%),[1],28%
same,Total Cell Count,[1],471
same,Population Apoptotic (%),[2],50%
same,Population Fragmented Nuclei (%),[2],6%
same,Population Healthy Nuclei (%),[2],80%
same,Population Hoechst High Intensity Objects (%),[2],6%
same,Population Mitochondria Different-Phenotype (%),[2],55%
same,Population Mitotic Cells (%),[2],49%
same,Population Normal (%),[2],93%
same,Population Tubulin-Different-Phenotype (%),[2],18%
same,Total Cell Count,[2],392
same,Population Apoptotic (%),[3],33%
same,Population Fragmented Nuclei (%),[3],7%
same,Population Healthy Nuclei (%),[3],78%
same,Population Hoechst High Intensity Objects (%),[3],6%
same,Population Membrane Permeable-Phenotype (%),[3],1%
same,Population Mitochondria Different-Phenotype (%),[3],48%
same,Population Mitotic Cells (%),[3],66%
same,Population Normal (%),[3],93%
same,Population Pyknosed Nuclei (%),[3],14%
same,Population Tubulin-Different-Phenotype (%),[3],33%
same,Total Cell Count,[3],318
same,Population Healthy Nuclei (%),[4],75%
same,Population Hoechst High Intensity Objects (%),[4],9%
same,Population Membrane Permeable-Phenotype (%),[4],0%
same,Population Mitochondria Different-Phenotype (%),[4],64%
same,Population Normal (%),[4],90%
same,Population Pyknosed Nuclei (%),[4],17%
same,Population Tubulin-Different-Phenotype (%),[4],30%
same,Total Cell Count,[4],309
same,Population Apoptotic (%),[5],35%
same,Population Fragmented Nuclei (%),[5],9%
same,Population Healthy Nuclei (%),[5],79%
same,Population Hoechst High Intensity Objects (%),[5],3%
same,Population Membrane Permeable-Phenotype (%),[5],1%
same,Population Mitochondria Different-Phenotype (%),[5],22%
same,Population Mitotic Cells (%),[5],64%
same,Population Normal (%),[5],96%
same,Population Pyknosed Nuclei (%),[5],10%
same,Population Tubulin-Different-Phenotype (%),[5],15%
same,Total Cell Count,[5],605
same,Population Apoptotic (%),[6],34%
same,Population Fragmented Nuclei (%),[6],6%
same,Population Healthy Nuclei (%),[6],85%
same,Population Hoechst High Intensity Objects (%),[6],4%
same,Population Membrane Permeable-Phenotype (%),[6],0%
same,Population Mitochondria Different-Phenotype (%),[6],35%
same,Population Mitotic Cells (%),[6],65%
same,Population Normal (%),[6],95%
same,Population Pyknosed Nuclei (%),[6],8%
same,Population Tubulin-Different-Phenotype (%),[6],14%
same,Total Cell Count,[6],526
same,Population Apoptotic (%),[7],32%
same,Population Fragmented Nuclei (%),[7],11%
same,Population Healthy Nuclei (%),[7],76%
same,Population Hoechst High Intensity Objects (%),[7],2%
same,Population Membrane Permeable-Phenotype (%),[7],0%
same,Population Mitochondria Different-Phenotype (%),[7],26%
same,Population Mitotic Cells (%),[7],67%
same,Population Normal (%),[7],97%
same,Population Pyknosed Nuclei (%),[7],12%
same,Population Tubulin-Different-Phenotype (%),[7],23%
same,Total Cell Count,[7],439
same,Population Apoptotic (%),[8],36%
same,Population Fragmented Nuclei (%),[8],7%
same,Population Healthy Nuclei (%),[8],79%
same,Population Hoechst High Intensity Objects (%),[8],8%
same,Population Mitochondria Different-Phenotype (%),[8],50%
same,Population Mitotic Cells (%),[8],63%
same,Population Normal (%),[8],91%
same,Population Tubulin-Different-Phenotype (%),[8],22%
same,Total Cell Count,[8],345
same,Population Apoptotic (%),[9],32%
same,Population Fragmented Nuclei (%),[9],13%
same,Population Healthy Nuclei (%),[9],79%
same,Population Hoechst High Intensity Objects (%),[9],2%
same,Population Membrane Permeable-Phenotype (%),[9],2%
same,Population Mitochondria Different-Phenotype (%),[9],12%
same,Population Mitotic Cells (%),[9],67%
same,Population Normal (%),[9],97%
same,Population Pyknosed Nuclei (%),[9],7%
same,Population Tubulin-Different-Phenotype (%),[9],11%
same,Total Cell Count,[9],1005
same,Population Apoptotic (%),[10],13%
same,Population Fragmented Nuclei (%),[10],16%
same,Population Healthy Nuclei (%),[10],77%
same,Population Hoechst High Intensity Objects (%),[10],3%
same,Population Membrane Permeable-Phenotype (%),[10],0%
same,Population Mitochondria Different-Phenotype (%),[10],21%
same,Population Mitotic Cells (%),[10],86%
same,Population Normal (%),[10],96%
same,Population Pyknosed Nuclei (%),[10],6%
same,Population Tubulin-Different-Phenotype (%),[10],12%
same,Total Cell Count,[10],714
same,Population Apoptotic (%),[11],25%
same,Population Fragmented Nuclei (%),[11],15%
same,Population Healthy Nuclei (%),[11],76%
same,Population Hoechst High Intensity Objects (%),[11],2%
same,Population Membrane Permeable-Phenotype (%),[11],1%
same,Population Mitochondria Different-Phenotype (%),[11],17%
same,Population Mitotic Cells (%),[11],75%
same,Population Normal (%),[11],97%
same,Population Pyknosed Nuclei (%),[11],7%
same,Population Tubulin-Different-Phenotype (%),[11],15%
same,Total Cell Count,[11],685
same,Population Apoptotic (%),[12],20%
same,Population Fragmented Nuclei (%),[12],14%
same,Population Healthy Nuclei (%),[12],79%
same,Population Membrane Permeable-Phenotype (%),[12],0%
same,Population Mitochondria Different-Phenotype (%),[12],30%
same,Population Mitotic Cells (%),[12],80%
same,Population Pyknosed Nuclei (%),[12],6%
same,Population Tubulin-Different-Phenotype (%),[12],14%
same,Total Cell Count,[12],537

# — ChEMBL document CHEMBL5058577, “EUbOPEN Chemogenomics Library 2 (Multiplex)” (2022)
